Here are results for two compounds from ChEMBL document CHEMBL5696442, “Discovery of type II inhibitors of TGFβ-activated kinase 1 (TAK1) and mitogen-activated protein kinase kinase kinase kinase 2 (MAP4K2)” (J Med Chem, 2015).

Experiment [1] deals with Tyrosine-protein kinase ABL2 (Homo sapiens, UniProt P42684). Put plainly: Inhibition of ARG ACT labeling site in human A-375 cells at 0.5 uM by KiNativ Profiling analysis relative to control. It is filed as cell-based. A digest of the protocol:
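Intact A375 melanoma cells were treated with compound at 5 or 0.5 μM, then lysed. Lysate kinases were labeled with a lysine-reactive ATP or ADP-biotin probe (KiNativ). Inhibition is read as protection of each kinase labeling site from probe labeling.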

The target of experiment [2] is Epidermal growth factor receptor (Homo sapiens) (UniProt P00533). The experiment is described as follows: Inhibition of EGFR ACT labeling site harbouring LLGAEEKEYHAEGGKVPIK in human A-375 cells at 5 uM by KiNativ Profiling analysis relative to control. It is filed as cell-based. In short, it runs like this:
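Live A375 melanoma cells were treated with compound at 0.5 or 5 μM, then lysed. Lysates were labeled with a lysine-reactive ATP or ADP-biotin probe. The read-out was protection of each kinase probe-labeling site from labeling, relative to control.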

Experiment [3] in a line: Inhibition of p70S6K ATP Loop labeling site harbouring DLKPENIMLNHQGHVK in human A-375 cells at 5 uM by KiNativ Profiling analysis relative to control. Particulars: condition cancer.
Experiment [4] concerns the target T1, Aurora kinase A (Homo sapiens) (UniProt O14965).
T1 sequence (whole entry): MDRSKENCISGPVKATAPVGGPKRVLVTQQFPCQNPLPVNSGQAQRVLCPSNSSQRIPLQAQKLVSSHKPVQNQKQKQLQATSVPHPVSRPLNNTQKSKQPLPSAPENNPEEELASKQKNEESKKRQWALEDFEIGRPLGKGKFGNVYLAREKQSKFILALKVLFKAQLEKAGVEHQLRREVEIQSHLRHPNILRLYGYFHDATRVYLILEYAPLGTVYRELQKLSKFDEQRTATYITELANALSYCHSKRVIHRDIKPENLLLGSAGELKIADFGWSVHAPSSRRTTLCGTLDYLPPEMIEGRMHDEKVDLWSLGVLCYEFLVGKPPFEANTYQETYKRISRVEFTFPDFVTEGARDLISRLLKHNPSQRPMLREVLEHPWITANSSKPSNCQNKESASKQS
The experiment is described as follows: Inhibition of AurA ATP Loop labeling site in human A-375 cells at 0.5 uM by KiNativ Profiling analysis relative to control. It is filed as cell-based. In short, it runs like this: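 Live A375 melanoma cells were treated with compound at 5 or 0.5 μM, then lysed. The lysates were labeled with a lysine-reactive ATP or ADP-biotin probe. Kinase protection from probe labeling was measured by KiNativ.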

Experiment [5] addresses Tyrosine-protein kinase Fer (Homo sapiens, UniProt P16591). Put plainly: Inhibition of FER Lys1 labeling site harbouring DKTSVAVKTCKEDLPQELK in human A-375 cells at 0.5 uM by KiNativ Profiling analysis relative to control. It is filed as cell-based.
Experiment [6] deals with T2, Mitogen-activated protein kinase kinase kinase 3 (Homo sapiens) (UniProt Q99759).
T2 sequence (whole entry): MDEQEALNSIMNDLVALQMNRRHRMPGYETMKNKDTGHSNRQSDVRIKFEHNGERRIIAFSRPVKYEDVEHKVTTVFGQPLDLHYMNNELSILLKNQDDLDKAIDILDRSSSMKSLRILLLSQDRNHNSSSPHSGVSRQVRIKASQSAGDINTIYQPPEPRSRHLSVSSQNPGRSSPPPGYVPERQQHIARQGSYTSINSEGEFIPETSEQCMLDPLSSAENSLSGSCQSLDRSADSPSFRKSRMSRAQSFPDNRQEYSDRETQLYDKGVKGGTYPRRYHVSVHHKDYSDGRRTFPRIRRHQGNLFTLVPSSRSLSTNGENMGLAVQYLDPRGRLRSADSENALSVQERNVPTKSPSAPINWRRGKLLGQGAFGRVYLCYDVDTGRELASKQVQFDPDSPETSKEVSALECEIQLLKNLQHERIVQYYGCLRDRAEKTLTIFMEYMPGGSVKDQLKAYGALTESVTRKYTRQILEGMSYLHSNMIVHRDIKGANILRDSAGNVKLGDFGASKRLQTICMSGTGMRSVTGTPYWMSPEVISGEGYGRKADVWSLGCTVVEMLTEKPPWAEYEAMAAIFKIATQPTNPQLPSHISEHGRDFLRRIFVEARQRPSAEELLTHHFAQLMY
The experiment is described as follows: Inhibition of MAP3K3 Lys1 labeling site in human A-375 cells at 0.5 uM by KiNativ Profiling analysis relative to control. The format is cell-based.

Experiment [7] concerns the target Cyclin-dependent kinase 17 (Homo sapiens) (UniProt Q00537). Put plainly: Inhibition of PCTAIRE2 Lys1 labeling site harbouring SKLTENLVALKEIRLEHEEGAPCTAIR in human A-375 cells at 0.5 uM by KiNativ Profiling analysis relative to control. It is filed as cell-based.
In experiment [8] the target is Interferon-induced, double-stranded RNA-activated protein kinase (Homo sapiens) (UniProt P19525). The experiment is described as follows: Inhibition of PKR Lys2 labeling site in human A-375 cells at 0.5 uM by KiNativ Profiling analysis relative to control. The format is cell-based.
Experiment [9] concerns the target T3, EKC/KEOPS complex subunit TP53RK (Homo sapiens) (UniProt Q96S44).
T3 sequence (whole entry): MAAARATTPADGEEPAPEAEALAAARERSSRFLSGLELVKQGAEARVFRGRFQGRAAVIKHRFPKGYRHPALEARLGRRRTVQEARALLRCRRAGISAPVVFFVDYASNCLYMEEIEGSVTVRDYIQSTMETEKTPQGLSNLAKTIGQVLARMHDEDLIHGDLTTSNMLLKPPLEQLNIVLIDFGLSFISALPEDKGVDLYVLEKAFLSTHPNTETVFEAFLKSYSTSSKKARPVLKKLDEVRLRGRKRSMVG
The experiment is described as follows: Inhibition of PRPK ATP Loop labeling site in human A-375 cells at 0.5 uM by KiNativ Profiling analysis relative to control. It is filed as cell-based.

Experiment [10] concerns the target Casein kinase II subunit alpha (Homo sapiens) (UniProt P68400). Put plainly: Inhibition of CK2a1 Protein Kinase Domain in human A-375 cells at 0.05 uM by KiNativ Profiling analysis relative to control. It is filed as cell-based.
Experiment [11] concerns the target MAP/microtubule affinity-regulating kinase 3 (Homo sapiens) (UniProt P27448). The experiment is described as follows: Inhibition of MARK3 Lys1 labeling site in human A-375 cells at 0.05 uM by KiNativ Profiling analysis relative to control. It is filed as cell-based.

Sequence of Epidermal growth factor receptor (Homo sapiens) (P00533 whole entry): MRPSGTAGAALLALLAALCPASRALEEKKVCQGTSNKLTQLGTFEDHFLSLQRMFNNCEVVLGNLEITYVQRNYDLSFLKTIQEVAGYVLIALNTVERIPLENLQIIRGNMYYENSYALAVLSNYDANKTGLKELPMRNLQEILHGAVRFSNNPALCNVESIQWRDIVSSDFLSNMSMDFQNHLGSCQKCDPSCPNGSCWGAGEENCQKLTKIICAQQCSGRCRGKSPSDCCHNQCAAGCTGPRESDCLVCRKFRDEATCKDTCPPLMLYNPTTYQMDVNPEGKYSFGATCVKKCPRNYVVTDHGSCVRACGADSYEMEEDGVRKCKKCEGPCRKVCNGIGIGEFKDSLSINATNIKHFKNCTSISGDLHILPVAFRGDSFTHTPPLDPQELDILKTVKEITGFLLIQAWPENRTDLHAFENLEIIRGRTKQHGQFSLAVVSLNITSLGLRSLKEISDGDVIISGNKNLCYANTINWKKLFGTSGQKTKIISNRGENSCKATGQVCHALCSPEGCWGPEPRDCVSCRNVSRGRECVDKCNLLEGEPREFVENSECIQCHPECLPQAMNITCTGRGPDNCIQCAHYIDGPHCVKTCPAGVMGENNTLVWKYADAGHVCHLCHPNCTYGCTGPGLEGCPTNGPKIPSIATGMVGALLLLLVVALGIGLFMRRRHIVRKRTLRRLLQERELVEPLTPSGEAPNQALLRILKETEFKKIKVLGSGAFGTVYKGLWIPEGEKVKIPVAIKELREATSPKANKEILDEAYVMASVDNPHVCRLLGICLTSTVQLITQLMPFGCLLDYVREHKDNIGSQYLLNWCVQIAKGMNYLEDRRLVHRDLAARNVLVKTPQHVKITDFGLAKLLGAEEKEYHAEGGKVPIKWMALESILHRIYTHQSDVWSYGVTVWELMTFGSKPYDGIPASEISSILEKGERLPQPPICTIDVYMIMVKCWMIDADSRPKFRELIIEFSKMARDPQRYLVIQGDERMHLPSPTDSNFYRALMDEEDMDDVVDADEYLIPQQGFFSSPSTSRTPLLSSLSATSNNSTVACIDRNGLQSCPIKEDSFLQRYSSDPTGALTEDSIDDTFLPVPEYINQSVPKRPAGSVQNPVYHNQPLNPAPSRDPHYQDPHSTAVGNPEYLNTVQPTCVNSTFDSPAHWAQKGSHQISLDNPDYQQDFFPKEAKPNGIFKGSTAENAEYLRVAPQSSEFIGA
Sequence of Tyrosine-protein kinase ABL2 (P42684 whole entry): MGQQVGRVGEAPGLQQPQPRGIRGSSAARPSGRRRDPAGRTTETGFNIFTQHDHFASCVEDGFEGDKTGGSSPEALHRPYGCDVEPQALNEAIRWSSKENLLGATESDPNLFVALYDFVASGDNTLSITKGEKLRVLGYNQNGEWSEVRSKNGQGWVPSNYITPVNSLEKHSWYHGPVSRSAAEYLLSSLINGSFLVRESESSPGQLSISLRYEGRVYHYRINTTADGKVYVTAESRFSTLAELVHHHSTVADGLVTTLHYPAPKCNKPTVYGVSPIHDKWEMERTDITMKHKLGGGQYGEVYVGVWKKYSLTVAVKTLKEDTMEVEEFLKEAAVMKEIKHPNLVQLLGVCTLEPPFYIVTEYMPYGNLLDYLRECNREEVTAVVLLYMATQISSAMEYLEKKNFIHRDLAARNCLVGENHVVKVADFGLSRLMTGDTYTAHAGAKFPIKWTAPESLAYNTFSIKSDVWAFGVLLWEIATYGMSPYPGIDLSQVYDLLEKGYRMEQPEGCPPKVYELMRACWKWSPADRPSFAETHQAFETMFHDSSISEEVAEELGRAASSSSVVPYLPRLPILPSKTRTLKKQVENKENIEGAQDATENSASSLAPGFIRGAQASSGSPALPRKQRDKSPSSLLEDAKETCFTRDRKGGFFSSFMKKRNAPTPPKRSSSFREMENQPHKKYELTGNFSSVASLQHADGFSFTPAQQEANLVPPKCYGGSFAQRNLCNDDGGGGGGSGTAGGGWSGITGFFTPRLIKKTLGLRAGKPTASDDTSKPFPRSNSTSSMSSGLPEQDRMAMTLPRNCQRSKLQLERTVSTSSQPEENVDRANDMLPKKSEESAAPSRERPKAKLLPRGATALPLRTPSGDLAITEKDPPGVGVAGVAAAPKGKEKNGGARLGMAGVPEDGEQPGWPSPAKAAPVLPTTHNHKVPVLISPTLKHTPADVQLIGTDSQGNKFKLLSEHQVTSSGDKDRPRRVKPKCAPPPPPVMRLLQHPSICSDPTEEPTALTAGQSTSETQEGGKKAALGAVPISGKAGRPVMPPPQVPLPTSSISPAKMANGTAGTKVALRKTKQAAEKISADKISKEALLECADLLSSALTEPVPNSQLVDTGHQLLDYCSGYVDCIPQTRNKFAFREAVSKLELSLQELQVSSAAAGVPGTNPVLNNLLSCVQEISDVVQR
Sequence of Casein kinase II subunit alpha (Homo sapiens) (P68400 whole entry, looked up, the tested form may be a part): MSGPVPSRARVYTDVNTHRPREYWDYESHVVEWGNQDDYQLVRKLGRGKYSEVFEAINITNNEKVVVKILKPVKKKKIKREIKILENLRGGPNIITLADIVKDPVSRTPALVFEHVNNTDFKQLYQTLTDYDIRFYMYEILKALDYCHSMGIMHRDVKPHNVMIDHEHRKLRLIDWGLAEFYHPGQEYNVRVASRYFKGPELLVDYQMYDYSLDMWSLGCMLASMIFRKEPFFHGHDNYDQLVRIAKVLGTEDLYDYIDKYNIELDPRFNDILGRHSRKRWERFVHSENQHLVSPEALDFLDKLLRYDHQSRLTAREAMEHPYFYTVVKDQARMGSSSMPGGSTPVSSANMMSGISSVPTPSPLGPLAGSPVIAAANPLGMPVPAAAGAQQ
Sequence of Cyclin-dependent kinase 17 (Homo sapiens) (Q00537 whole entry, looked up): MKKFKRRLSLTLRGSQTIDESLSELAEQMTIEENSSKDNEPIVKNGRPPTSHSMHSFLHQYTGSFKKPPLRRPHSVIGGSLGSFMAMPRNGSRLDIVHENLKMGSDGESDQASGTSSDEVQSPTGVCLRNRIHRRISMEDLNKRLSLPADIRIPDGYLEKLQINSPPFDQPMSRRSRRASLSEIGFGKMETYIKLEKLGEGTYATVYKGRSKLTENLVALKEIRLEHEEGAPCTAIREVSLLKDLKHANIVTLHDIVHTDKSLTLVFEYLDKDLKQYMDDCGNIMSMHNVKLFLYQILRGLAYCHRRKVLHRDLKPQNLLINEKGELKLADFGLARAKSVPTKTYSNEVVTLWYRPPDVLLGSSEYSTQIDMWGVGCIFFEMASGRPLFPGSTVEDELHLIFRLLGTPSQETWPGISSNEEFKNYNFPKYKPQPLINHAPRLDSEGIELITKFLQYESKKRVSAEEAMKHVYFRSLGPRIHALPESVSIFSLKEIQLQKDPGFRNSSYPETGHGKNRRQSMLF
Sequence of MAP/microtubule affinity-regulating kinase 3 (Homo sapiens) (P27448 whole entry, looked up): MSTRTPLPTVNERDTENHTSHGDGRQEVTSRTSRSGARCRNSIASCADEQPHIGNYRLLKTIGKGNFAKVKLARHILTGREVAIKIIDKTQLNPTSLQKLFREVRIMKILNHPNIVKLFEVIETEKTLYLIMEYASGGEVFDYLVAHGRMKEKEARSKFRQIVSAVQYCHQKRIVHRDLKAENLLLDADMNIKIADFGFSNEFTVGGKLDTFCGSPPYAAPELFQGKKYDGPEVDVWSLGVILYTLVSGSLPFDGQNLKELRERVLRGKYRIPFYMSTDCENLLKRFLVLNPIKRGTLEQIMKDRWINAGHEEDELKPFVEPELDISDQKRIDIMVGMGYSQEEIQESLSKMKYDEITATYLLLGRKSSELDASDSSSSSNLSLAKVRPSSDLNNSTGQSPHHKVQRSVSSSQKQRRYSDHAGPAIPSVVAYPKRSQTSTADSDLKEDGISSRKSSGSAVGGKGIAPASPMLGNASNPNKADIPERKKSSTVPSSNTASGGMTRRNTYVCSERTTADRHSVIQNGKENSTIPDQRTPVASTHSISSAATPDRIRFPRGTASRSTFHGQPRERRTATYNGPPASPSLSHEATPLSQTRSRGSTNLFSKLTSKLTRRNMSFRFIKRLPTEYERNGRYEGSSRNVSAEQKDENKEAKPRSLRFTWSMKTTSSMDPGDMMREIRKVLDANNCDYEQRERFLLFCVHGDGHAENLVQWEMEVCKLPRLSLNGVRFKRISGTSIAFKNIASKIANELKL
Sequence of Tyrosine-protein kinase Fer (P16591 whole entry, looked up): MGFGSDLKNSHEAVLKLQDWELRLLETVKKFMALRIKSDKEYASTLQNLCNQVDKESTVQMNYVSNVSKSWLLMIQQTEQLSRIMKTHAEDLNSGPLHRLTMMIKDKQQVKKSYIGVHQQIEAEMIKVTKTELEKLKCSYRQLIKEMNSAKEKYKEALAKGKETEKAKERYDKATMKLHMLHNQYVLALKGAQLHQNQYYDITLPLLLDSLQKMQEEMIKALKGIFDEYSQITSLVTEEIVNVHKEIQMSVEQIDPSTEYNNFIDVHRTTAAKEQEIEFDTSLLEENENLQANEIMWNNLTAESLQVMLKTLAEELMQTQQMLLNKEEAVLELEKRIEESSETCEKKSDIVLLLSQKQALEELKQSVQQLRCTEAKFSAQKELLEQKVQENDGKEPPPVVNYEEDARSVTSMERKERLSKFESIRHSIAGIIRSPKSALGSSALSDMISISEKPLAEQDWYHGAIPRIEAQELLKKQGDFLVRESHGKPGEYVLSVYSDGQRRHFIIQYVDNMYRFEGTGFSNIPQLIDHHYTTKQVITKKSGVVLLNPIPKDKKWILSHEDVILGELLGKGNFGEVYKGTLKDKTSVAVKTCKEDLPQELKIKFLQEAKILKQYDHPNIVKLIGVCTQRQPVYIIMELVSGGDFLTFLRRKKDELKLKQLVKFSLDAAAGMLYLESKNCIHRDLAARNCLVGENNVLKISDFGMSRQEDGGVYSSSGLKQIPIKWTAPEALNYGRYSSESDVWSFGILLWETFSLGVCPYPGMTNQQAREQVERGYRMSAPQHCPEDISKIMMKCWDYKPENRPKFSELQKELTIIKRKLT

Regarding `CCN1CCN(Cc2ccc(NC(=O)c3ccc(C)c(/C=C/c4cnc5[nH]ccc5c4OC)c3)cc2C(F)(F)F)CC1`, the inhibition in [1] is > 98%; in experiment [2], -7.4%; in experiment [4], 30.2%; in experiment [5] it was 30%; in [6], 33.4%; in [7], 2.4%. Moreover, the inhibition in experiment [8] was -9.6%; in experiment [9], 9.6%; in [10], 11.4%; in experiment [11] it was 16%. Besides, the inhibition at 5 µM in [3] was -8%.
Regarding `CCN1CCN(Cc2ccc(NC(=O)c3ccc(C)c(Oc4ccnc5[nH]ccc45)c3)cc2C(F)(F)F)CC1`, the inhibition is > 95% in experiment [1]; 0.7% in [2]; 31.2% in experiment [4]; 87% in experiment [5]; 42% in experiment [6]; 6.9% in experiment [7]. In addition, the inhibition in [8] was -5.5%; in [9] it was 9.2%; in experiment [10] it was -4.1%; in experiment [11] it was -4.5%. Moreover, the inhibition at 5 µM in [3] is 14.7%.
